Tests used:
Format in all cases: functional
HCT-116 [1] = experiment: Cytotoxicity against human HCT116 cells assessed as cell growth at 100 nM after 48 hrs by sulforhodamine B assay; conditions: HCT-116, 48 h, read-out: Activity
UACC-62 = experiment: Cytotoxicity against human UACC62 cells assessed as cell growth at 10 uM; conditions: Homo sapiens, UACC-62; read-out: Activity
Procedure, shortened: (§1)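 Single-dose screen at 10 μM across the 60-cell-line panel. Cells grown in RPMI 1640 with 5% FBS and 2 mM L-glutamine, seeded at 5,000–40,000 cells/well according to doubling time, and treated 24 h later. Exposure lasted 48 h at 37 °C, 5% CO₂. Adherent cells were fixed with cold TCA, suspension cells were fixed settled, and both were stained with SRB and read at 515 nm. Growth % was recorded, with inhibition % = 100 − growth %.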

SNB-19 [2] = experiment: Cytotoxicity against human SNB19 cells assessed as cell growth at 10 uM; conditions: read-out: Activity; procedure, shortened: as §1
EKVX = experiment: Cytotoxicity against human EKVX cells assessed as cell growth at 100 nM after 48 hrs by sulforhodamine B assay; conditions: read-out: Activity
HCT-116 [3] = experiment: Cytotoxicity against human HCT116 cells assessed as cell growth at 10 uM after 48 hrs by sulforhodamine B assay; conditions: HCT-116, 48 h, read-out: Activity
SK-MEL-2 = experiment: Cytotoxicity against human SK-MEL-2 cells assessed as cell growth at 10 uM; conditions: Homo sapiens, SK-MEL-2; read-out: Activity; procedure, shortened: as §1
OVCAR-5 = experiment: Cytotoxicity against human OVCAR5 cells assessed as cell growth at 10 uM; conditions: Homo sapiens, OVCAR-5; read-out: Activity; procedure, shortened: as §1
CCRF-CEM = experiment: Cytotoxicity against human CCRF-CEM cells assessed as cell growth at 10 uM; conditions: Homo sapiens, CCRF-CEM; read-out: Activity
Procedure, shortened: (§2)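 Single-concentration screen at 10 μM across the 60-cell-line panel (nine tissue types); growth percentage recorded per cell line, with inhibition taken as 100 minus growth percentage.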

SF-268 = experiment: Cytotoxicity against human SF268 cells assessed as cell growth at 0.001 uM after 48 hrs by sulforhodamine B assay; conditions: SF-268, 48 h, read-out: Activity
NCI-H322M = experiment: Cytotoxicity against human NCI-H322M cells assessed as cell growth at 10 uM; conditions: Homo sapiens, NCI-H322M; read-out: Activity; procedure, shortened: as §1
M14 = experiment: Cytotoxicity against human M14 cells assessed as cell growth at 10 uM; conditions: Homo sapiens, M14; read-out: Activity; procedure, shortened: as §1
HL-60(TB) = experiment: Cytotoxicity against human HL-60(TB) cells assessed as cell growth at 10 uM; conditions: Homo sapiens, HL-60; read-out: Activity
Procedure, shortened: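 Single-concentration 10 µM screen of HL-60(TB) within the 60-line panel, grown in RPMI 1640 with 5% FBS. The drug from DMSO stock is incubated 48 h at 37 °C, settled cells are TCA-fixed and SRB-stained, and absorbance is read at 515 nm. Percent growth is reported, and inhibition % is taken as 100 minus growth %.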

IGROV-1 = experiment: Cytotoxicity against human IGROV1 cells assessed as cell growth at 10 uM; conditions: Homo sapiens, IGROV-1; read-out: Activity; procedure, shortened: as §1
SNB-19 [4] = experiment: Cytotoxicity against human SNB19 cells assessed as cell growth at 100 nM after 48 hrs by sulforhodamine B assay; conditions: SNB-19, 48 h, read-out: Activity
[5] = Cytotoxicity against human […] cells assessed as cell growth at 10 uM; conditions: Homo sapiens, RPMI8266; read-out: Activity; procedure, shortened: as §1
786-0 = experiment: Cytotoxicity against human 786-0 cells assessed as cell growth at 10 uM; conditions: Homo sapiens, 786-0; read-out: Activity; procedure, shortened: as §2
HCT-15 = experiment: Cytotoxicity against human HCT15 cells assessed as cell growth at 0.001 uM after 48 hrs by sulforhodamine B assay; conditions: HCT-15, 48 h, read-out: Activity
COLO 205 = experiment: Cytotoxicity against human COLO205 cells assessed as cell growth at 100 nM after 48 hrs by sulforhodamine B assay; conditions: COLO 205, 48 h, read-out: Activity
Procedure, shortened: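 Cells grown in RPMI 1640 with 5% FBS and 2 mM L-glutamine, seeded at 5,000–40,000 cells/well by doubling time. Time-zero plates TCA-fixed after 24 h. Five concentrations (10-fold or half-log dilutions from DMSO stock) added; 48 h at 37 °C, 5% CO2. Cold TCA fixation (final 10%, 60 min, 4 °C), 0.4% SRB stain, dye solubilized in 10 mM trizma base, A515.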

NCI-H460 [6] = experiment: Cytotoxicity against human NCI-H460 cells assessed as cell growth at 10 uM; conditions: Homo sapiens, NCI-H460; read-out: Activity; procedure, shortened: as §1
[7] = Cytotoxicity against human Hs 578T cells assessed as cell growth at 10 uM; conditions: read-out: Activity; procedure, shortened: as §2
SN12C [8] = experiment: Cytotoxicity against human SN12C cells assessed as cell growth at 10 uM; conditions: Homo sapiens, SN12C; read-out: Activity; procedure, shortened: as §1
MDA-MB-435 = experiment: Cytotoxicity against human MDA-MB-435 cells assessed as cell growth at 10 uM; conditions: read-out: Activity; procedure, shortened: as §1
NCI-H460 [9] = experiment: Cytotoxicity against human NCI-H460 cells assessed as cell growth at 0.01 uM after 48 hrs by sulforhodamine B assay; conditions: NCI-H460, 48 h, read-out: Activity
A498 = experiment: Cytotoxicity against human A498 cells assessed as cell growth at 10 uM; conditions: Homo sapiens, A498; read-out: Activity; procedure, shortened: as §2
SK-MEL-5 = experiment: Cytotoxicity against human SK-MEL-5 cells assessed as cell growth at 10 uM; conditions: Homo sapiens, SK-MEL-5; read-out: Activity; procedure, shortened: as §1
KM12 [10] = experiment: Cytotoxicity against human KM12 cells assessed as cell growth at 100 nM after 48 hrs by sulforhodamine B assay; conditions: KM12, 48 h, read-out: Activity
SW-620 = experiment: Cytotoxicity against human SW620 cells assessed as cell growth at 0.001 uM after 48 hrs by sulforhodamine B assay; conditions: SW-620, 48 h, read-out: Activity
TK-10 = experiment: Cytotoxicity against human TK10 cells assessed as cell growth at 100 nM after 48 hrs by sulforhodamine B assay; conditions: TK-10, 48 h, read-out: Activity
RXF 393 = experiment: Cytotoxicity against human RXF393 cells assessed as cell growth at 10 uM; conditions: Homo sapiens, RXF 393; read-out: Activity; procedure, shortened: as §1
KM12 [11] = experiment: Cytotoxicity against human KM12 cells assessed as cell growth at 10 uM; conditions: Homo sapiens, KM12; read-out: Activity; procedure, shortened: as §1
A549 = experiment: Cytotoxicity against human A549 cells assessed as cell growth at 10 uM; conditions: Homo sapiens, A549; read-out: Activity; procedure, shortened: as §2
SN12C [12] = experiment: Cytotoxicity against human SN12C cells assessed as cell growth at 100 nM after 48 hrs by sulforhodamine B assay; conditions: read-out: Activity
T47D = experiment: Cytotoxicity against human T47D cells assessed as cell growth at 10 uM; conditions: Homo sapiens, T47D; read-out: Activity; procedure, shortened: as §1
HOP-92 = experiment: Cytotoxicity against human HOP92 cells assessed as cell growth at 10 uM; conditions: Homo sapiens, HOP-92; read-out: Activity; procedure, shortened: as §2

SMILES	growth at 0.1 µM (HCT-116 [1])	growth at 10 µM (UACC-62)	growth at 10 µM (SNB-19 [2])	growth at 0.1 µM (EKVX)	growth at 10 µM (HCT-116 [3])	growth at 10 µM (SK-MEL-2)	growth at 10 µM (OVCAR-5)	growth at 10 µM (CCRF-CEM)	growth at 0.001 µM (SF-268)	growth at 10 µM (NCI-H322M)	growth at 10 µM (M14)	growth at 10 µM (HL-60(TB))	growth at 10 µM (IGROV-1)	growth at 0.1 µM (SNB-19 [4])	growth at 10 µM [5]	growth at 10 µM (786-0)	growth at 0.001 µM (HCT-15)	growth at 0.1 µM (COLO 205)	growth at 10 µM (NCI-H460 [6])	growth at 10 µM [7]	also measured
CC(=O)c1ccccc1-c1ccc(-c2ccnc(NC(=O)Nc3cc(N4CCOCC4)cc(C(F)(F)F)c3)n2)cn1	86%	76%	71.7%	91%	66%	60.8%	102%	80.7%	103%	90.1%	8.07%	95.7%	70.8%	95%	79.7%	47.3%	98%	107%	87.4%	60.8%	growth at 10 µM (SN12C [8]): 52.3%; growth at 10 µM (MDA-MB-435): 82.8%; growth at 0.01 µM (NCI-H460 [9]): 110%; growth at 10 µM (A498): 107%; growth at 10 µM (SK-MEL-5): 43.2%; growth at 0.1 µM (KM12 [10]): 89%; growth at 0.001 µM (SW-620): 98%; growth at 0.1 µM (TK-10): 100%; growth at 10 µM (RXF 393): -19.6%; growth at 10 µM (KM12 [11]): 90.4%; growth at 10 µM (A549): 68%; growth at 0.1 µM (SN12C [12]): 83%; growth at 10 µM (T47D): 79.8%
CC(=O)Nc1cccc(-c2ccc(-c3ccnc(NC(=O)Nc4cc(C(F)(F)F)cc(C(F)(F)F)c4)n3)cn2)c1.Cl	72%	46.6%	50.5%	63%	100%	62.1%	93.5%	43.3%	95%	41.8%	46.5%	60.1%	76%	90%	38.1%	69.8%	96%	96%	34.5%	120%	growth at 10 µM (SN12C [8]): 68%; growth at 10 µM (MDA-MB-435): 73.9%; growth at 0.01 µM (NCI-H460 [9]): 93%; growth at 10 µM (A498): 59%; growth at 10 µM (SK-MEL-5): -25.5%; growth at 0.1 µM (KM12 [10]): 92%; growth at 0.001 µM (SW-620): 95%; growth at 0.1 µM (TK-10): 105%; growth at 10 µM (RXF 393): 121%; growth at 10 µM (KM12 [11]): 72.7%; growth at 0.1 µM (SN12C [12]): 86%; growth at 10 µM (T47D): -11.3%; growth at 10 µM (HOP-92): 72.4%
